This note sets out measurements from ChEMBL document CHEMBL2021809, “Synthesis, biological evaluation and molecular modeling study of pyrazole and pyrazoline derivatives as selective COX-2 inhibitors and anti-inflammatory agents. Part 2” (Bioorg Med Chem, 2012).

Where only a bound is given, the exact number is not on record here.

The IC50 is the concentration that gives 50% inhibition. The inhibition in vivo is the percentage by which the read-out fell short of the control. What is called ED50 is the dose at which the effect has come halfway, by size or by number of responders.

For assay [1], the target named is T1, Prostaglandin G/H synthase 1 (Ovis aries, UniProt P05979).
T1 sequence (P05979 whole entry): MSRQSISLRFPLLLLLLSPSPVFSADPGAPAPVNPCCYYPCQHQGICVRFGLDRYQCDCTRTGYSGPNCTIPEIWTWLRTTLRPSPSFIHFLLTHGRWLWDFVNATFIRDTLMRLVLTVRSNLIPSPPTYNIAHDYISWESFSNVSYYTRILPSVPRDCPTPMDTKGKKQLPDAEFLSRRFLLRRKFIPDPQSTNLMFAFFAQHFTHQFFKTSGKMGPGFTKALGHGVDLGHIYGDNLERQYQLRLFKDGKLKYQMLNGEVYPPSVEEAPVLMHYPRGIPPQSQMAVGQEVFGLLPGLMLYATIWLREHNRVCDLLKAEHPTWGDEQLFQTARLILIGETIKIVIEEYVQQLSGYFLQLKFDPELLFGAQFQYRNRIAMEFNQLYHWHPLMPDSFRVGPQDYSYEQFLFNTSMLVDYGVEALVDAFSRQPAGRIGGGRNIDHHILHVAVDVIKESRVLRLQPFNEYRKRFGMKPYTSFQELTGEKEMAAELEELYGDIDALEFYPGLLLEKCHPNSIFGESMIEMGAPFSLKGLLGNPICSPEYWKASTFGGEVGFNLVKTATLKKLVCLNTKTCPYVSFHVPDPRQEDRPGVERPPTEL
Description: Inhibition of ovine COX1 by enzyme immuno assay.

Assay [2] deals with Rattus norvegicus. Nature of the assay: Antiinflammatory activity in rat assessed as inhibition of carrageenan-induced foot paw edema at 100 mg/kg, ip measured after 2 hrs. The assay is classed as functional. The following applies: route intraperitoneal. An outline of the steps: (§1)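 Edema was induced in the rat paw with carrageenan. The read-out was percent reduction of edema at 2 h for each single dose. Test doses were 100 and 200 mg/kg. The reference agent was given at 50 and 100 mg/kg ip.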
For orientation: The carrageenan paw model is a standard test of acute inflammation.

Assay [3] concerns Rattus norvegicus. Nature of the assay: Antiinflammatory activity in rat assessed as inhibition of carrageenan-induced foot paw edema at 200 mg/kg, ip measured after 2 hrs. The following applies: route intraperitoneal. The assay is classed as functional. An outline of the steps: as §1
For assay [4], the system named is Rattus norvegicus. Nature of the assay: Antiinflammatory activity in ip dosed rat assessed as inhibition of carrageenan-induced foot paw edema measured after 2 hrs. The assay is classed as functional.
Assay [5] concerns Rattus norvegicus. Description: Antiinflammatory activity in rat assessed as inhibition of carrageenan-induced foot paw edema at 50 mg/kg, ip measured after 2 hrs. It is filed as functional. The following applies: route intraperitoneal. The gist of the method:
as §1

As for `O=C(/C(=C/c1ccccc1O)C(=O)C(F)(F)F)c1ccc(Cl)cc1`, the IC50 in assay [1] is above 50 µM.
Turning to `O=C(/C(=C/c1ccc(O)cc1)C(=O)C(F)(F)F)c1ccc(Cl)cc1`, the inhibition in vivo at 100 mg/kg in assay [2] was found to be 39.2%. Besides, in assay [1], the IC50 was above 50 µM. Besides, in assay [3], the inhibition in vivo at 200 mg/kg was found to be 78.9%. Further, in assay [4], the median effective dose (ED50) was 366 µmol/kg.
As to `COc1ccc(/C=C(/C(=O)c2ccc(Cl)cc2)C(=O)C(F)(F)F)cc1`, the inhibition in vivo at 100 mg/kg in assay [2] amounted to 26.3%. The compound further showed a half-inhibitory concentration (IC50) in assay [1] above 50 µM. Also, in assay [3], the inhibition in vivo at 200 mg/kg amounted to 52.4%. Moreover, the 50% effective dose (ED50) in assay [4] was determined as 528 µmol/kg.
As for `COc1ccc(/C=C(/C(=O)c2ccc(Cl)cc2)C(=O)C(F)(F)F)cc1OC`, in assay [2], the inhibition in vivo at 100 mg/kg was 38.7%. Also, the IC50 in assay [1] was above 50 µM. For the same compound, the inhibition in vivo at 200 mg/kg in assay [3] came to 80.2%. The median effective dose (ED50) in assay [4] stood at 321 µmol/kg.
The corresponding values for `O=C(/C(=C/c1cccc([N+](=O)[O-])c1)C(=O)C(F)(F)F)c1ccc(Cl)cc1` are 37.9%, above 50 µM, 80% and 343 µmol/kg.
In assay [1], `O=C(/C(=C/c1ccco1)C(=O)C(F)(F)F)c1ccc(Cl)cc1` showed a half-inhibitory concentration (IC50) above 50 µM.
Still for that read-out and setting: to `Oc1ccccc1/C=C1\C(c2ccc(Cl)cc2)=NN=C1C(F)(F)F` belongs above 50 µM.
Turning to `Oc1ccc(/C=C2\C(c3ccc(Cl)cc3)=NN=C2C(F)(F)F)cc1`, the inhibition in vivo at 100 mg/kg in assay [2] came to 35.3%. The same compound came in with a 50% inhibitory concentration (IC50) in assay [1] above 50 µM. The inhibition in vivo at 200 mg/kg in assay [3] amounted to 81.4%. Moreover, the ED50 in assay [4] is 370 µmol/kg.
As for `COc1ccc(/C=C2\C(c3ccc(Cl)cc3)=NN=C2C(F)(F)F)cc1`, the inhibition in vivo at 100 mg/kg in assay [2] came out at 33.4%. Moreover, in assay [1], the IC50 is above 50 µM. The inhibition in vivo at 200 mg/kg in assay [3] worked out at 69.1%. The ED50 in assay [4] turned out to be 405 µmol/kg.
The corresponding values for `COc1ccc(/C=C2\C(c3ccc(Cl)cc3)=NN=C2C(F)(F)F)cc1OC` are 42%, above 50 µM, 88.7% and 298 µmol/kg.
The corresponding values for `O=[N+]([O-])c1cccc(/C=C2\C(c3ccc(Cl)cc3)=NN=C2C(F)(F)F)c1` are 37.6%, above 50 µM, 84.5% and 318 µmol/kg.
The compound `FC(F)(F)C1=NN=C(c2ccc(Cl)cc2)/C1=C\c1ccco1` gave a concentration for half-maximal inhibition (IC50) in assay [1] above 50 µM.
Still for that read-out and setting: then `FC(F)(F)c1[nH]nc(-c2ccc(Cl)cc2)c1Cc1ccccc1`, with above 50 µM.
On to `FC(F)(F)c1nn(-c2ccccc2)c(-c2ccc(Cl)cc2)c1/C=N/c1ccc(Br)cc1`, for which the inhibition in vivo at 100 mg/kg in assay [2] stood at 25.2%. Further, in assay [1], the IC50 is above 50 µM. Also, the inhibition in vivo at 200 mg/kg in assay [3] worked out at 61.1%. In addition, the ED50 in assay [4] is 335 µmol/kg.
In the case of `FC(F)(F)c1nn(-c2ccccc2)c(-c2ccc(Cl)cc2)c1/C=N/c1ccccc1Cl`, in assay [1], the IC50 was above 50 µM.
Turning to `O=[N+]([O-])c1ccc(/N=C/c2c(C(F)(F)F)nn(-c3ccccc3)c2-c2ccc(Cl)cc2)cc1`, the inhibition in vivo at 100 mg/kg in assay [2] came out at 43.7%. The IC50 in assay [1] was above 50 µM. The inhibition in vivo at 200 mg/kg in assay [3] stood at 86.7%. Further, the 50% effective dose (ED50) in assay [4] is 243 µmol/kg.
The corresponding values for `FC(F)(F)c1cc(/N=C/c2c(C(F)(F)F)nn(-c3ccccc3)c2-c2ccc(Cl)cc2)cc(C(F)(F)F)c1` are 52%, above 50 µM, 89.3% and 170 µmol/kg.
For `N#CC(C#N)=Cc1c(C(F)(F)F)nn(-c2ccccc2)c1-c1ccc(Cl)cc1`, the half-inhibitory concentration (IC50) in assay [1] is above 50 µM.
`O=C1Nc2ccc(F)cc2C12CC(c1ccc(Br)cc1)=NN2` (centres undefined) gave a 50% inhibitory concentration (IC50) in assay [1] above 50 µM.
`Cc1ccc(C2=NNC3(C2)C(=O)Nc2ccc(F)cc23)cc1` (centres undefined): the IC50 in assay [1] is above 50 µM.
In the case of `Cc1ccc(-c2cc(C(F)(F)F)nn2-c2ccc(S(N)(=O)=O)cc2)cc1` [CELECOXIB], in assay [5], the inhibition in vivo at 50 mg/kg came out at 57%. In addition, the inhibition in vivo at 100 mg/kg in assay [2] amounted to 83%. Further, the ED50 in assay [4] was 185 µmol/kg.
The matching figures for `O=C(O)Cc1ccccc1Nc1c(Cl)cccc1Cl` [DICLOFENAC SODIUM]: 48.7%, 87.3% and 198 µmol/kg.
